The results in this text go back to ChEMBL document CHEMBL4342471, “Discovery of Thieno[2,3-d]pyrimidine-Based Hydroxamic Acid Derivatives as Bromodomain-Containing Protein 4/Histone Deacetylase Dual Inhibitors Induce Autophagic Cell Death in Colorectal Carcinoma Cells” (J Med Chem, 2020).

Calls of active or inactive are those of the source. The rule behind the calls is not given here.

For one data set, the system named is HT-29. As to the kind of experiment: Cytotoxicity against human HT-29 cells assessed as reduction in cell viability. It is filed as functional, cell-based. The method, boiled down: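 Antiproliferative IC50 values were measured by MTT assay across a panel of colorectal carcinoma cell lines and normal colorectal epithelial cells.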
The nature of data set [1]: Toxicity in BALB/cAnNCrl mouse xenografted with human HCT116 cells assessed as effect on lung morphological changes at 15 to 30 mg/kg, po administered on day 1 to day 19 measured on day 19 by hematoxylin and eosin staining based assay. The note with it: in vivo. Format: organism-based. The method, boiled down:
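HCT-116 xenograft mice dosed orally at 15 or 30 mg/kg for 19 days, saline as vehicle control; body weights tracked, and main organs sectioned and H&E-stained at study end.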

The species entered for data set [2] is Homo sapiens. The data set can be described thus: Inhibition of BRD4/HDAC in human HCT116 cells assessed as inhibition of IL6-JAK-STAT3 signaling pathway by measuring decrease in JAK1 expression at 0.5 uM after 24 hrs by Western blot analysis. Format: cell-based. The method, boiled down: (§1)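 HCT-116 cells treated 24 h with 0.5 µM, 5.0 µM or 10 µM test agent depending on compound; OSMR, LIFR and downstream pathway proteins detected by western blot.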

The species named for data set [3] is Homo sapiens. As to the kind of experiment: Inhibition of BRD4/HDAC in human HCT116 cells assessed as inhibition of IL6-JAK-STAT3 signaling pathway by measuring decrease in STAT3 phosphorylation at 0.5 uM after 24 hrs by Western blot analysis. It is filed as cell-based. The method, boiled down:
as §1

For data set [4], the target named is Bromodomain-containing protein 4 (Homo sapiens, UniProt O60885). The data set can be described thus: Inhibition of BRD4 in human HCT116 cells assessed as induction of autophagy by measuring LC3-I cleavage to LC3-II at 0.5 uM measured after 24 hrs by Western blot analysis. It is filed as cell-based. Summed up: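 HCT-116 cells were treated for 24 hours with 0.5 μM, 2.0 μM or 10 μM agents. LC3 (LC3-I to LC3-II conversion) and p62 were then detected by western blot.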

For `Cc1cc(-c2nc3sc4c(c3c(=O)[nH]2)CCN(C)C4)cc(C)c1OCCCCCC(=O)NO`, the result with HT-29 was Active. Further, the Activity entry in data set [1] is recorded as “Non-Toxic”. Also, the inhibition result (in the data set listed under Homo sapiens [2]; in the data set filed under Homo sapiens [3]; in data set [4]) was “Active” each time.
